Series [1] has as its target Genome polyprotein (Coxsackievirus B3 (strain Nancy)) (UniProt P03313). As to the kind of experiment: Inhibition of Coxsackievirus B3 C-terminal His6-tagged protease 3C expressed in Escherichia coli BL21(DE3) at 650 uM using N-Dabcyl-KTLEALFQGPPVYE-(Edans)-NH2 as substrate after 30 mins by fluorescence assay relative to control. An outline of the steps: (§1)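 Enzyme added from 40 μM and substrate from 20 μM working solutions, inhibitor in DMSO, DMSO alone as control. Fluorescence read at ex 355/em 538 nm over 30 min, triplicates. Apparent IC50 from a Hill-type fit of initial velocities; kobs for covalent reversible inhibition from progress-curve fits.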
Target sequence in this assay (P03313 whole entry): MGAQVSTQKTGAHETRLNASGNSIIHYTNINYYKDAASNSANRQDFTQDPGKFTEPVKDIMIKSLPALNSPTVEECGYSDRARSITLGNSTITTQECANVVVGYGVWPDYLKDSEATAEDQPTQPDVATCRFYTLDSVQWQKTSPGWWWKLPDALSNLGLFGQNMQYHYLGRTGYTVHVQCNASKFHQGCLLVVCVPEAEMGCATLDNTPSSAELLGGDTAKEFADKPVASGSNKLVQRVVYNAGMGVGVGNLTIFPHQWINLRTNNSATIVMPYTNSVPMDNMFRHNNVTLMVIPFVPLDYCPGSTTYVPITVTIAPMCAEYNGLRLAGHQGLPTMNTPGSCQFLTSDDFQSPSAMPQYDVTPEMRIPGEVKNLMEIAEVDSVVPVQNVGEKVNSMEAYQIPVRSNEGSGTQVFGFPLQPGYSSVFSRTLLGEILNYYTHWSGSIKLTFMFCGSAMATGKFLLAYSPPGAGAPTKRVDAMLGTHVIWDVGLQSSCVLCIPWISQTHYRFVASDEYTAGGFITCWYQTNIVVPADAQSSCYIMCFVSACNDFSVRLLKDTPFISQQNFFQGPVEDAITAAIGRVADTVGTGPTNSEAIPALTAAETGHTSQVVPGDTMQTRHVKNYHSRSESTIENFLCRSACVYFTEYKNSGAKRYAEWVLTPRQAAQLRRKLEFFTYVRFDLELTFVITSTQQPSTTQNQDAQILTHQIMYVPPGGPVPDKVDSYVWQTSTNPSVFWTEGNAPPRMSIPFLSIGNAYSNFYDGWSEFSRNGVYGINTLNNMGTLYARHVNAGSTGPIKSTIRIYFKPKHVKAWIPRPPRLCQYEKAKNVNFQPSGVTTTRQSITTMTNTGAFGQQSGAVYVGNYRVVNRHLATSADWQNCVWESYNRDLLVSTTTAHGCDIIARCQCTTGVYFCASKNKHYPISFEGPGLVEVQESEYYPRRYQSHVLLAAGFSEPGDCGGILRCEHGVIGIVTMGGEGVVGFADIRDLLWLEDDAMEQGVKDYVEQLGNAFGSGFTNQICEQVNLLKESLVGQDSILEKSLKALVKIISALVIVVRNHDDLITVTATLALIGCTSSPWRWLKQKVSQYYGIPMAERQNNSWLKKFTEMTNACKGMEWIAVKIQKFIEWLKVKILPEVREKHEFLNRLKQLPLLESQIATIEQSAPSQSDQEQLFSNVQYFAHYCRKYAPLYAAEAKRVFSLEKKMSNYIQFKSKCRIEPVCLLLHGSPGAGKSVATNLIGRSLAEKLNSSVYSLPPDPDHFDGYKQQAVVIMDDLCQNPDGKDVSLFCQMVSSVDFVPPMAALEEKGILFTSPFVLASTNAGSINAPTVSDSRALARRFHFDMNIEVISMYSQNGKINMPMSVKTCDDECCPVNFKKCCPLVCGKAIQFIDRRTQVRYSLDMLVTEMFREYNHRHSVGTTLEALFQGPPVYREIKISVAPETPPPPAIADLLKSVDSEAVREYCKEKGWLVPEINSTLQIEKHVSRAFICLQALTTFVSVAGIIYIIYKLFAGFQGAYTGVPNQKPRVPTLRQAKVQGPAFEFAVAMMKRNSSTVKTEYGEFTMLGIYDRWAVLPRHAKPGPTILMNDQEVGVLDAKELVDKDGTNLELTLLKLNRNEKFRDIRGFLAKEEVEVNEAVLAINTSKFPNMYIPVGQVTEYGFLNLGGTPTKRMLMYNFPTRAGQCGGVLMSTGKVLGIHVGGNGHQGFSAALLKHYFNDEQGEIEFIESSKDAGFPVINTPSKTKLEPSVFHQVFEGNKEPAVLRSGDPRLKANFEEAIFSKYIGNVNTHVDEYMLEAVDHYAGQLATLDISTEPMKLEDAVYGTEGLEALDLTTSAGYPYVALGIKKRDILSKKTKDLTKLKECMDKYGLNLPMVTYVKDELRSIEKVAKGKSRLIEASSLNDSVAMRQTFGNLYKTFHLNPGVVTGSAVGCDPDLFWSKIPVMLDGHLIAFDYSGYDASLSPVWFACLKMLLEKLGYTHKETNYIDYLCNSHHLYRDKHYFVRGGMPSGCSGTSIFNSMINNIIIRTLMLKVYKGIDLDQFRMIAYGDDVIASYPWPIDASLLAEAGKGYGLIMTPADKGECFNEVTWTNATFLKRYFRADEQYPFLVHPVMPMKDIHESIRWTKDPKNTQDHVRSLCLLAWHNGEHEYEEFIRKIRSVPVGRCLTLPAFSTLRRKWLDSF

Series [2] addresses T1, Genome polyprotein (Coxsackievirus B3 (strain Nancy), UniProt P03313). As to the kind of experiment: Reversible inhibition of Coxsackievirus B3 C-terminal His6-tagged protease 3C expressed in Escherichia coli BL21(DE3) using N-Dabcyl-KTLEALFQGPPVYE-(Edans)-NH2 as substrate after 30 mins by fluorescence assay. An outline of the steps:
(§2)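 FRET cleavage assay in 100 mM HEPES-NaOH pH 7.5, 1 mM EDTA, 0.01% Triton X. Enzyme added from a 40 µM stock, substrate diluted to 20 µM before addition. Inhibitor in DMSO, DMSO alone as control. Fluorescence at 538 nm (ex 355 nm) over 30 min, triplicates. Apparent IC50 from nonlinear fit of vi/v0 = 1/(1+[I]/IC50)^h. Ki from koff/kon for covalent reversible binding.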

Series [3] concerns the target Genome polyprotein (Coxsackievirus B3 (strain Nancy)) (UniProt P03313). As to the kind of experiment: Inhibition of Coxsackievirus B3 C-terminal His6-tagged protease 3C expressed in Escherichia coli BL21(DE3) using N-Dabcyl-KTLEALFQGPPVYE-(Edans)-NH2 as substrate preincubated up to 60 mins followed by substrate addition by fluorescence assay. The settings on record: TDE = time-dependent effect. The method, boiled down:
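Enzyme and inhibitor (or DMSO) preincubated in assay buffer (HEPES-NaOH pH 7.5, EDTA, Triton X) for 60, 40, 20 or 0 min under a lid. Reaction started by FRET substrate addition and followed 60 min by fluorescence (ex 355/em 538 nm). Triplicates per incubation time. Relative activity calculated for every 5-min step of the reaction.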
Target sequence in this assay (P03313 whole entry): as above

Series [4] has the same target. As to the kind of experiment: Inhibition of Coxsackievirus B3 C-terminal His6-tagged protease 3C expressed in Escherichia coli BL21(DE3) at 500 uM using N-Dabcyl-KTLEALFQGPPVYE-(Edans)-NH2 as substrate preincubated up to 60 mins followed by substrate addition by fluorescence assay. The settings on record: TDE = time-dependent effect. The method, boiled down:
(§3)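 CVB3 3Cpro preincubated with inhibitor (or DMSO control) in 100 mM HEPES-NaOH pH 7.5, 1 mM EDTA, 0.01% Triton X, lid-covered, for 60, 40, 20 or 0 min. Substrate then added and reaction followed 60 min (ex 355/em 538 nm). Relative activity calculated per 5-min step versus control. Triplicates per incubation time.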
Target sequence in this assay (P03313 whole entry): as above

Series [5] has the same target. As to the kind of experiment: (§4) Inhibition of Coxsackievirus B3 C-terminal His6-tagged protease 3C expressed in Escherichia coli BL21(DE3) using N-Dabcyl-KTLEALFQGPPVYE-(Edans)-NH2 as substrate after 30 mins by fluorescence assay. An outline of the steps: as §2
Target sequence in this assay (P03313 1541-1723 limits assumed): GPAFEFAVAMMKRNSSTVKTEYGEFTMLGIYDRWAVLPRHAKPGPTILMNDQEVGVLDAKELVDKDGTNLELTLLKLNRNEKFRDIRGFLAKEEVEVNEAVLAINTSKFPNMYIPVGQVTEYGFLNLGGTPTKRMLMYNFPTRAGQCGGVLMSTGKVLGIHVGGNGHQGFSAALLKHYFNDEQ
Series [6] deals with T1, Genome polyprotein. The series is described as §4. An outline of the steps: as §2
Series [7] can be described thus: Drug level in HEPES-NaOH buffer treated with 7,7-dimethyl-2,5-dioxo-5,6,7,8-tetrahydro-2H-chromene-3-carboxamide overnight by LC-MS analysis.
Series [8] concerns the target Genome polyprotein (Coxsackievirus B3 (strain Nancy)) (UniProt P03313). As to the kind of experiment: Irreversible inhibition of Coxsackievirus B3 C-terminal His6-tagged protease 3C expressed in Escherichia coli BL21(DE3) assessed as ratio of Kinact to Ki using N-Dabcyl-KTLEALFQGPPVYE-(Edans)-NH2 as substrate after 30 mins by fluorescence assay. An outline of the steps:
(§5)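 Same FRET assay (HEPES-NaOH 100 mM, EDTA 1 mM, Triton X 0.01%, pH 7.5; ex 355/em 538 nm; triplicates). kobs for irreversible inhibition obtained by fitting progress curves to [P]=vi/kobs(1−e^(−kobs·t)). kinact/KI taken from the slope of the linear portion of kobs versus inhibitor concentration.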
Target sequence in this assay (P03313 whole entry): as the sequence (P03313 whole entry) above

Series [9] deals with enterovirus D68. Briefly: Irreversible inhibition of Enetrovirus D68 C-terminal His6-tagged protease 3C expressed in Escherichia coli BL21(DE3) assessed as ratio of Kinact to Ki using N-Dabcyl-KTLEALFQGPPVYE-(Edans)-NH2 as substrate after 30 mins by fluorescence assay. The method, boiled down:
as §5

Series [10] concerns enterovirus D68. As to the kind of experiment: Binding affinity to Enetrovirus D68 C-terminal His6-tagged protease 3C at Cys147 residue expressed in Escherichia coli BL21(DE3) assessed as adduct formation after 30 mins by fluorescence assay.
Series [11] is described as follows: Glutathione reactivity assessed as GSH-adduct formation after 2 to 24 hrs by LC-MS/MS analysis. An outline of the steps: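 Inhibitor in DMSO at 2.5 mM, mixed with equimolar glutathione in assay buffer (100 mM HEPES-NaOH, 1 mM EDTA, 0.01% Triton X, pH 7.5). Held at room temperature for 2 h and 24 h, with an aliquot taken by LC/MS after each period. Controls for each inhibitor omitted glutathione.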

The target of series [12] is Genome polyprotein (Coxsackievirus B3 (strain Nancy)) (UniProt P03313). Briefly: Inhibition of Coxsackievirus B3 C-terminal His6-tagged protease 3C expressed in Escherichia coli BL21(DE3) at 100 uM using N-Dabcyl-KTLEALFQGPPVYE-(Edans)-NH2 as substrate preincubated up to 60 mins followed by substrate addition by fluorescence assay. The settings on record: TDE = time-dependent effect. The method, boiled down:
as §3
Target sequence in this assay (P03313 whole entry): as above

For series [13] the target is unchanged. As to the kind of experiment: Irreversible inhibition of Coxsackievirus B3 C-terminal His6-tagged protease 3C expressed in Escherichia coli BL21(DE3) after 60 mins by LC-MS analysis.
Target sequence in this assay (P03313 whole entry): as above
For series [14] the target is unchanged. As to the kind of experiment: Irreversible inhibition of Coxsackievirus B3 C-terminal His6-tagged protease 3C expressed in Escherichia coli BL21(DE3) assessed as protein-compound adduct formation after 60 mins by LC-MS analysis.
Series [15] has the same target. As to the kind of experiment: Irreversible inhibition of Coxsackievirus B3 C-terminal His6-tagged protease 3C expressed in Escherichia coli BL21(DE3) assessed as thioether adduct formation after 60 mins by MALDi-TOF spectral analysis.
A short description of series [16]: Reversible inhibition of Enetrovirus D68 C-terminal His6-tagged protease 3C expressed in Escherichia coli BL21(DE3) using N-Dabcyl-KTLEALFQGPPVYE-(Edans)-NH2 as substrate after 30 mins by fluorescence assay. The arrangement: species or system enterovirus D68. The method, boiled down: as §1
For series [17], the system named is enterovirus D68. Briefly: Binding affinity to Enetrovirus D68 C-terminal His6-tagged protease 3C at Cys60 residue expressed in Escherichia coli BL21(DE3) assessed as adduct formation after 30 mins by fluorescence assay.
A short description of series [18]: Solubility of the compound. Format: physicochemical.

Results on 13 compounds are retold here after ChEMBL document CHEMBL4024796, “Phenylthiomethyl Ketone-Based Fragments Show Selective and Irreversible Inhibition of Enteroviral 3C Proteases” (J Med Chem, 2018).

Broadly, the inhibition is the relative decrease from the control value, in per cent. The term Ki denotes a measure of affinity in units of concentration, obtained from inhibition or displacement. For orientation: IC50 means the midpoint of a concentration-inhibition curve. Read a high IC50 as weaker potency in that assay.

Calls of active or inactive are those of the source. No cut-off for these calls is given here.

T1 sequence (P03313 1541-1723 limits assumed): as the sequence (P03313 1541-1723 limits assumed) above

For `CC(=O)c1c(C)[nH]c(C(N)=O)c1C`, the inhibition in [1] is below 20%.
The compound `NC(=O)c1cc(C(=O)C(Sc2ccccc2)Sc2ccccc2)cn1C/C=C/c1ccccc1` had a Ki on Genome polyprotein [2] of 272 µM. The inhibition entry in [3] is “Tde”.
Consider `O=C(CSc1ccccc1)c1ccccc1`, for which, in [1], the inhibition result is “inactive”.
As for `CC1(C)CC(=O)c2cc(C(N)=O)c(=O)oc2C1`, the inhibition is above 30% in series [1], “Tde” in series [4] and “Dose-dependent effect” in series [5]. The compound further showed an IC50 on Genome polyprotein [6] of 355 µM. The Ki at Genome polyprotein [6] came to 393 µM.
As to `CC1(C)CC(=O)c2cc(C(=O)O)c(=O)oc2C1`, the Drug metabolism entry in series [7] is listed as “Metabolite detected”.
As for `NC(=O)c1cc(C(=O)CSc2ccccc2)cn1C/C=C/c1ccccc1`, the Ratio was 54.4 M⁻¹ s⁻¹ in series [8] and 160 M⁻¹ s⁻¹ in the series with enterovirus D68 [9]. The inhibition entry in series [3] is “Tde”. In the series with enterovirus D68 [10], the outcome was Active. For the same compound, the Drug metabolism result in series [11] is reported as “Metabolite detected”.
In the case of `Cn1cc(C(=O)Cn2cccc(C(F)(F)F)c2=O)cc1C(N)=O`, the inhibition in series [1] is below 20%.
With `Cn1cc(C(=O)CSc2ccccc2)cc1C(N)=O`, the inhibition result in series [1], in series [13], in series [14] and in series [15] was “Active” in each case. The inhibition entry in [12] was “Tde”; in series [5] it was “Dose-dependent effect”. Besides, the results for the Ratio (in series [8]; in the series with enterovirus D68 [9]) were 16.8 M⁻¹ s⁻¹ and 21.3 M⁻¹ s⁻¹, respectively. Further, in the series on enterovirus D68 [10], the result was Active.
Turning to `CC(=O)c1cc(C(N)=O)n(C/C=C/c2ccccc2)c1`, the Ki amounted to 422 µM in [16] and 197 µM on Genome polyprotein [2]. Besides, the inhibition entry in [3] was “Tde”.
Regarding `Cn1cc(C(=O)CSc2nnnn2C)cc1C(N)=O`, the inhibition in series [1] was below 20%.
In the case of `Cc1ccc2[nH]c(C)c(C(=O)CSc3ccccc3)c2c1`, in series [1], the inhibition result was “inactive”.
On to `NC(=O)c1cc(C(=O)CBr)cn1C/C=C/c1ccccc1`, for which the Ratio in [8] amounted to 1710 M⁻¹ s⁻¹; in the series on enterovirus D68 [9], 1210 M⁻¹ s⁻¹. Moreover, in series [3], the inhibition entry was “Tde”. Also, the result with enterovirus D68 [17] and in the series with enterovirus D68 [10] was Active. Besides, in series [11], the Drug metabolism entry is given as “Metabolite detected”.
For `NC(=O)n1cc(C(=O)c2cc(O)ccc2Cl)cn1`, the solubility entry in [18] is reported as “Insoluble”.
